From ChEMBL document CHEMBL4364284, “Design, Synthesis, and Efficacy Testing of Nitroethylene- and 7-Nitrobenzoxadiazol-Based Flavodoxin Inhibitors against Helicobacter pylori Drug-Resistant Clinical Strains and in Helicobacter pylori-Infected Mice” (J Med Chem, 2019)
In brackets after ≈: the same amount, converted by molar mass. Activity calls are given as the source filed them. The calls are words filed in the database; no cut-off is given here.

Columns and labels:
[1] = Therapeutic index, ratio of MCC50 for human HeLa cells to MIC for inhibition of flavodoxin in Helicobacter pylori ATCC 700392 26695 assessed as reduction in bacterial growth; assay type: toxicity; conditions: HeLa cells versus Helicobacter pylori ATCC 700392 26695, read-out: TI
Procedure, shortened: (§1)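 TI is MCC50/MIC. For MCC50, HeLa cells (30 000/well, DMEM with 10% FBS) were exposed to compound at 25–1000 μM final. Viability by XTT at 450/650 nm; MCC50 is the concentration giving 50% lysis from viability curves. Run twice in triplicate.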

[2] = Toxicity in NMRI mouse assessed as change in body weight at 10 to 20 mg/100g, po administered daily via gavage for 8 days; assay type: organism-based; conditions: in vivo, 192 h
[3] = Cytotoxicity against human HeLa cells assessed as reduction in cell viability by XTT assay; assay type: cell-based; conditions: read-out: MCC50
Procedure, shortened: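 HeLa cells grown in DMEM with 10% FBS, penicillin and streptomycin at 37 °C, 5% CO2; 30 000 cells/well. XTT viability read at 450 and 650 nm. MCC50 (50% lysis) came from viability-versus-concentration curves. Two experiments, each in triplicate.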

[4] = target: T1, Flavodoxin (Helicobacter pylori (strain ATCC 700392 / 26695) (Campylobacter pylori)) (UniProt O25776); test: Inhibition of flavodoxin in Helicobacter pylori ATCC 700392 26695 assessed as reduction in bacterial growth measured after 48 hrs by resazurin staining-based microdilution method; conditions: Helicobacter pylori 26695
T1 sequence (whole entry): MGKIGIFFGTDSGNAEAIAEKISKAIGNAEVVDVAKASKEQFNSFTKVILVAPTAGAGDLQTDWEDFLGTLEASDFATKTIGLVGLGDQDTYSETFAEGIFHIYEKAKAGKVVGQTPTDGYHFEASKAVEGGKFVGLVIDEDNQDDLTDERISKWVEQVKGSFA
Procedure, shortened: (§2)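 Broth microdilution in brain heart infusion with 4% FBS. Inoculum diluted to OD600 0.01. Two-fold dilutions from a DMSO stock cover 64–0.031 μg/mL, with DMSO ≤1% v/v. Incubated 48 h at 37 °C under microaerophilic conditions. MIC is the lowest concentration giving complete growth inhibition, read by resazurin colour change and confirmed by spotting on blood agar. Run twice in triplicate.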

[5] = target: T1, Flavodoxin (Helicobacter pylori (strain ATCC 700392 / 26695) (Campylobacter pylori)); test: Inhibition of flavodoxin in Helicobacter pylori SS1 assessed as reduction in bacterial growth measured after 48 hrs by resazurin staining-based microdilution method; procedure, shortened: as §2
Helicobacter pylori [6] = test: Antibacterial activity against Helicobacter pylori SS1 infected in NMRI mouse assessed as bacterial eradication at 10 mg/100g, po administered daily via gavage for 8 days starting from 1 week post-infection and measured 8 days post-last dose; assay type: functional, organism-based
Procedure, shortened: (§3)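 Female 6-week-old SPF NMRI mice, seven per condition, infected orogastrically on days 1 and 3 with 100 μL Hp SS1 (5 × 10^8 CFU/mL). From day 8, 100 μL compound in 5–10% DMSO/95–90% olive oil by daily oral gavage for 8 days. Infected controls got vehicle. Killed day 24; stomach homogenates plated 5 days at 37 °C microaerophilic; CFU/g tissue versus control. Mann-Whitney U and unpaired t tests, p ≤ 0.05.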

[7] = target: T1, Flavodoxin (Helicobacter pylori (strain ATCC 700392 / 26695) (Campylobacter pylori)); test: Binding affinity to Helicobacter pylori flavodoxin by thermal upshift assay
Staphylococcus aureus = test: Effect on growth of Staphylococcus aureus ATCC 1228 after 48 hrs by resazurin-dye based microdilution assay; assay type: organism-based
Escherichia coli = test: Effect on growth of Escherichia coli DH5[alpha] after 48 hrs by resazurin-dye based microdilution assay; assay type: organism-based
[8] = target: T1, Flavodoxin (Helicobacter pylori (strain ATCC 700392 / 26695) (Campylobacter pylori)); test: Binding affinity to Helicobacter pylori flavodoxin by isothermal titration calorimetric method
[9] = Toxicity in NMRI mouse infected with Helicobacter pylori SS1 assessed as change in appetite at 10 to 20 mg/100g, po administered daily via gavage for 8 days starting from 1 week post-infection; assay type: organism-based; conditions: in vivo
Procedure, shortened: (§4)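 Female 6-week-old SPF NMRI mice infected orogastrically with Hp SS1 on days 1 and 3. Compound in 5–10% DMSO/olive oil (100 μL) given by daily oral gavage for 8 days from day 8. Body weight and appetite were monitored during treatment; infected controls received vehicle alone.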

[10] = target: T1, Flavodoxin (Helicobacter pylori (strain ATCC 700392 / 26695) (Campylobacter pylori)); test: Inhibition of flavodoxin in Mnz-resistant Helicobacter pylori NCTC 11637 ATCC 43504 assessed as reduction in bacterial growth measured after 48 hrs by resazurin staining-based microdilution method; conditions: Helicobacter pylori NCTC 11637 = CCUG 17874 = ATCC 43504; procedure, shortened: as §2
[11] = Therapeutic index, ratio of MCC50 for human HeLa cells to MIC for inhibition of flavodoxin in Mnz-resistant Helicobacter pylori NCTC 11637 ATCC 43504 assessed as reduction in bacterial growth; assay type: toxicity; conditions: read-out: TI; procedure, shortened: as §1
Helicobacter pylori [12] = test: Antibacterial activity against Helicobacter pylori SS1 infected in NMRI mouse assessed as reduction in gastric colonization at 10 mg/100g, po administered daily via gavage for 8 days starting from 1 week post-infection and measured 8 days post-last dose; assay type: functional, organism-based; procedure, shortened: as §3
[13] = Toxicity in NMRI mouse infected with Helicobacter pylori SS1 assessed as change in body weight at 10 to 20 mg/100g, po administered daily via gavage for 8 days starting from 1 week post-infection; assay type: organism-based; conditions: in vivo; procedure, shortened: as §4
[14] = Therapeutic index, ratio of MCC50 for human HeLa cells to MIC for inhibition of flavodoxin in Helicobacter pylori SS1 assessed as reduction in bacterial growth; assay type: toxicity; conditions: HeLa cells versus Helicobacter pylori SS1, read-out: TI; procedure, shortened: as §1
Helicobacter pylori [15] = test: Antibacterial activity against Helicobacter pylori SS1 infected in NMRI mouse assessed as reduction in gastric colonization at 1 to 20 mg/100g, po administered daily via gavage for 8 days starting from 1 week post-infection and measured 8 days post-last dose; assay type: functional, organism-based; procedure, shortened: as §3
[16] = Therapeutic index, ratio of MCC50 for human HeLa cells to MIC for inhibition of flavodoxin in rifampicin-resistant Helicobacter pylori isolate 5 assessed as reduction in bacterial growth; assay type: toxicity; conditions: read-out: TI; procedure, shortened: as §1
[17] = Therapeutic index, ratio of MCC50 for human HeLa cells to MIC for inhibition of flavodoxin in clarithromycin/metronidazole-resistant Helicobacter pylori isolate 6 assessed as reduction in bacterial growth; assay type: toxicity; conditions: read-out: TI; procedure, shortened: as §1
[18] = Toxicity in NMRI mouse assessed as change in body weight at 1 to 20 mg/100g, po administered daily via gavage for 8 days; assay type: organism-based; conditions: in vivo, 192 h
[19] = Therapeutic index, ratio of MCC50 for human HeLa cells to MIC for inhibition of flavodoxin in metronidazole-resistant Helicobacter pylori isolate 2 assessed as reduction in bacterial growth; assay type: toxicity; conditions: read-out: TI; procedure, shortened: as §1
[20] = Therapeutic index, ratio of MCC50 for human HeLa cells to MIC for inhibition of flavodoxin in metronidazole-resistant Helicobacter pylori isolate 1 assessed as reduction in bacterial growth; assay type: toxicity; conditions: read-out: TI; procedure, shortened: as §1
[21] = Therapeutic index, ratio of MCC50 for human HeLa cells to MIC for inhibition of flavodoxin in clarithromycin/metronidazole-resistant Helicobacter pylori isolate 4 assessed as reduction in bacterial growth; assay type: toxicity; conditions: read-out: TI; procedure, shortened: as §1
[22] = Stability of the compound in DMSO-d6 at pH 1 incubated for 19 hrs under shaking condition by 1H-NMR analysis; assay type: physicochemical; conditions: pH 1, 19 h
Helicobacter pylori [23] = test: Antibacterial activity against Helicobacter pylori SS1 infected in NMRI mouse assessed as bacterial eradication at 10 mg/100g, po administered daily via gavage for 8 days starting from 1 week post-infection and measured 8 days post-last dose relative to control; assay type: functional
Procedure, shortened: (§5)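 From day 8, 100 μL compound in 5–10% DMSO/95–90% olive oil by daily oral gavage for 8 days. Infected controls got vehicle. Killed day 24; stomach homogenates plated 5 days at 37 °C microaerophilic; CFU/g tissue versus control. Mann-Whitney U and unpaired t tests, p ≤ 0.05.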

[24] = Toxicity in NMRI mouse infected with Helicobacter pylori SS1 assessed as change in appetite at 1 to 20 mg/100g, po administered daily via gavage for 8 days starting from 1 week post-infection; assay type: organism-based; conditions: in vivo
Procedure, shortened: (§6)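 Compound in 5–10% DMSO/olive oil (100 μL) given by daily oral gavage for 8 days from day 8. Body weight and appetite were monitored during treatment; infected controls received vehicle alone.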

Helicobacter pylori [25] = test: Antibacterial activity against Helicobacter pylori SS1 infected in NMRI mouse assessed as bacterial eradication at 20 mg/100g, po administered daily via gavage for 8 days starting from 1 week post-infection and measured 8 days post-last dose relative to control; assay type: functional; procedure, shortened: as §5
[26] = Toxicity in NMRI mouse infected with Helicobacter pylori SS1 assessed as change in body weight at 1 to 20 mg/100g, po administered daily via gavage for 8 days starting from 1 week post-infection; assay type: organism-based; conditions: in vivo; procedure, shortened: as §6
[27] = Therapeutic index, ratio of MCC50 for human HeLa cells to MIC for inhibition of flavodoxin in metronidazole-resistant Helicobacter pylori isolate 3 assessed as reduction in bacterial growth; assay type: toxicity; conditions: read-out: TI; procedure, shortened: as §1
Helicobacter pylori [28] = test: Antibacterial activity against Helicobacter pylori SS1 infected in NMRI mouse assessed as reduction in gastric colonization at 0.1 to 1 mg/100g, po administered daily via gavage for 8 days starting from 1 week post-infection and measured 8 days post-last dose; assay type: functional, organism-based
Procedure, shortened: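 From day 8, compound given daily by oral gavage for 8 days in 100 μL of 5–10% DMSO/95–90% olive oil. Sacrificed day 24; stomach homogenate CFU/g counted after 5 days microaerophilic culture at 37 °C. Infected vehicle-treated controls; Mann-Whitney U and unpaired t tests, p ≤ 0.05.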

[29] = Toxicity in NMRI mouse infected with Helicobacter pylori SS1 assessed as change in body weight at 0.1 to 1 mg/100g, po administered daily via gavage for 8 days starting from 1 week post-infection; assay type: organism-based; conditions: in vivo
[30] = Toxicity in NMRI mouse assessed as change in body weight at 0.1 to 1 mg/100g, po administered daily via gavage for 8 days; assay type: organism-based; conditions: in vivo, 192 h
[31] = Toxicity in NMRI mouse infected with Helicobacter pylori SS1 assessed as change in appetite at 0.1 to 1 mg/100g, po administered daily via gavage for 8 days starting from 1 week post-infection; assay type: organism-based; conditions: in vivo

SMILES | selectivity ratio [1] | CC50 [3] | MIC [4] | MIC [5] | Activity [7] | Activity (Staphylococcus aureus) | Activity (Escherichia coli) | Activity [8] | MIC [10] | selectivity ratio [11] | selectivity ratio [14] | other results
O/N=C1\Cc2cc(Cl)cc(Cl)c2OC1c1ccc(F)cc1 (stereo not given) | 19 | 117 µM | 6.1 µM (≈ 1.99 µg/mL) | 12 µM (≈ 3.91 µg/mL) | Active | Non-Toxic | Non-Toxic | Active | 6.1 µM (≈ 1.99 µg/mL) | 19 | 10 | Activity [2]: Non-Toxic; Activity (Helicobacter pylori [6]): inactive; Activity [9]: Non-Toxic; Activity (Helicobacter pylori [12]): Active; Activity [13]: Non-Toxic
COc1ccc(C[S+]([O-])c2ccc(N)c3nonc23)cc1 (stereo not given) | > 39 | > 1000 µM | 26 µM (≈ 7.89 µg/mL) | 105 µM (≈ 31.9 µg/mL) | Active | Non-Toxic | Non-Toxic | Active | 53 µM (≈ 16.1 µg/mL) | > 19 | > 9.5 | Activity (Helicobacter pylori [15]): Active; selectivity ratio [16]: 9.5; selectivity ratio [17]: 9.5; Activity [18]: Non-Toxic; selectivity ratio [19]: 9.5; selectivity ratio [20]: 9.5; selectivity ratio [21]: 9.5; Stability [22]: Stable; Activity (Helicobacter pylori [23]): 5%; Activity [24]: Non-Toxic; Activity (Helicobacter pylori [25]): 60%; Activity [26]: Non-Toxic; selectivity ratio [27]: 9.5
O=[N+]([O-])/C=C/c1cc(C(F)(F)F)cc(C(F)(F)F)c1 | 8.3 | 15 µM | 1.8 µM (≈ 0.513 µg/mL) | 1.8 µM (≈ 0.513 µg/mL) | Active | Non-Toxic | Non-Toxic | Active | 3.5 µM (≈ 0.998 µg/mL) | 4.3 | 8.3 | Activity (Helicobacter pylori [28]): inactive; Activity [29]: Non-Toxic; Activity [30]: Non-Toxic; Activity [31]: Non-Toxic
